This is a sample that favours compounds with a hit; in the whole collection about 1.9% have one here.
F508del corr = F508del CFTR correction, initial screen, CFBE line, single point. CFBE cells, YFP halide quenching; stimulated with forskolin plus potentiator P3; % fluorescence drop versus neutral controls. activity (quench increase), % at 7.58 µM. 350,000 tested, 0.36% active;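 active = mean added fluorescence quench of at least 8% versus neutral control, with both replicates also reaching 8%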;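 note: cells transiently co-express mutant CFTR-F508del with the halide-sensitive YFP; corrector assay measuring rescue of mutant channel to the surface after 24 h compound exposure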
Cneo AK release = Cryptococcus neoformans cell lysis inducers, primary screen, AK release luminescence, single concentration | AID 651654, 2012 | lysis activity, % at 15 µM | C. neoformans lysis, adenylate kinase release luminescence, 4 h; normalised: neutral wells 0, clomiphene wells 100 | 360,000 tested, 0.2% active;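 active = mean lysis activity across replicates of at least 80%, whatever share of replicates individually reach that level; inactive = mean lysis activity below 80%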
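Schedule: static 4 h at 37 °C with compound, 1 h detection; system: C. neoformans cells; benchmarks: Clomiphene as positive control; buffer or medium: fresh YPD medium; measure: luminescence rise reflecting yeast cell lysis; measured by: luminescent adenylate kinase detection reagent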
XiGFP reactiv = activators of inactive X chromosome reactivation, primary screen, imaging, XiGFP fibroblasts, GFP high-content imaging, set 2 | XiGFP mouse fibroblasts, % GFP-positive cells imaging, 3 d; cells co-treated with 5-aza-dC sensitizer; scaled so ellipticine positive control = 100% | activation, % at 7.58 µM | 360,000 tested, 0.055% active | AID 743238, 2013;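 active = mean normalized replicate activation at least 10% and every replicate at or above 10%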;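 note: 0% = median of on-plate neutral control wells and 100% = ellipticine 6 µM median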
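System: SV40-immortalized XiGFP fibroblast cells, line 68-5-11 / Incubation: 3-day compound exposure, then 15 min fixation at room temperature / Compound: single concentration per compound, delivered by pin transfer / Buffer or medium: DMEM plus 5-aza-dC sensitizer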
PGC1a acetyl inh = inhibitors of PGC1a acetylation signal, primary screen, cell-based, U2OS, AlphaScreen, inhibitor mode; 350,000 tested, 0.17% active; inhibition, % at 15.6 µM; AlphaScreen anti-acetyl-lysine; with virally co-expressed GCN5 acetyltransferase;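 active = every replicate shows inhibition of at least 40%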;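 note: 0% = neutral control wells and 100% = positive control wells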
FN deposition inh = inhibitors of fibronectin matrix deposition, primary screen, AH1F cells, Alexa488-fibronectin fluorescence, plate reader | AID 743247, 2014 | inhibition, % at 12.6 µM | AH1F fibroblasts, overnight | 350,000 tested, 0.086% active;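 active = mean inhibition across replicates of 30% or more, regardless of how many single replicates reach that level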;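 note: positive control wells lacked labelled fibronectin entirely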
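Measured by – fluorescence 485/525 nm · System – AH1F fibroblast monolayer, labelled fibronectin deposition · Amount – 10000 cells per well · Buffer or medium – serum-reduced DMEM (2% serum) · Doses – single dose, pinned · Also added – fluorescent fibronectin at 24 nM final · Schedule – 1 h cell attachment, overnight exposure to compound and label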
DENV2 CPE = inhibitors of DENV2 cytopathic effect, primary screen, cell-based, plate reader, single concentration; CPE inhibition, % at 9.99 µM; AID 651640, 2012; DENV2-infected cells, cytopathic effect rescue; 350,000 tested, 1.7% active; in the data active = CPE inhibition above about 20%, passing the limit was not always enough; tested in BHK-21 cells;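 note: 0% = median of neutral control wells and 100% = median of positive control wells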
* hit, by the source's call; / = not tested or not shown; ! = not active in a repeat.

SMILES | F508del corr | Cneo AK release | XiGFP reactiv | PGC1a acetyl inh | FN deposition inh | DENV2 CPE
Oc1ccc(Cl)cc1C=Nc1ccc2c3c(cccc13)CC2 | -3 | 0 | 30* | / | -7 | 2
C[C@H](NC(=O)C[C@@H]1C=C[C@H](NC(=O)C2CCC2)[C@H](CO)O1)c1ccccc1 | -2 | -3 | -1 | -7 | -11 | -6
CO[C@@H]1CN(C)C(=O)c2ccc(NC(=O)c3cc(C)on3)cc2OC[C@H](C)N(C)C[C@H]1C | -1 | -7 | 0 | -3 | 1 | 0
CCCNC(=O)N1CC2(C1)[C@H](c1ccccc1)[C@@H](CO)N2C(=O)CC1CC1 | -4 | / | 0 | 6 | -3 | 18
O=C(Nc1ccccc1F)N[C@@H]1CC[C@@H](CCNC(=O)C2CCCC2)O[C@H]1CO | 2 | 2 | 0 | -3 | -8 | 39*
COc1ccc(C2c3ccc4ccccc4c3Oc3ncn(CCN4CCOCC4)c(=N)c32)cc1 (configuration not stated) | / | 8 | / | -3 | / | /
O=C(Nc1ccc(Cl)cc1)N[C@@H]1CC[C@@H](CCn2cc(C3(O)CCCC3)nn2)O[C@H]1CO | 0 | 1 | 0 | -4 | / | 5
N#Cc1ccc(-c2ccc([C@@H]3[C@@H]4CN(S(=O)(=O)c5ccc(-c6ccccc6)cc5)C[C@H]3N4)cc2)cc1 | -9 | / | 0 | 85* | 1 | 2
CCN(CC)CCCNc1nc2ccccc2c2[nH]c3ccc(OC)cc3c12 | 17* | / | 0 | / | 15 | 13
C[C@H]1CCCCO[C@H](CN(C)Cc2ccc3c(c2)OCO3)[C@@H](C)CN([C@@H](C)CO)C(=O)c2cc(NC(=O)Nc3ccc(C(F)(F)F)cc3)ccc2O1 | -2 | 3 | 0 | 79* | -2 | -33
C[C@@H]1CCCCO[C@H](CN(C)C(=O)c2ccncc2)[C@@H](C)CN([C@@H](C)CO)C(=O)c2cc(NC(=O)c3ccccc3)ccc2O1 | 0 | 3 | 0 | 9 | / | 6
CCOC(=O)C1CCCN(C(=O)CSc2nc(C)cc(C)n2)C1 (configuration not stated) | -1 | -1 | 0 | 5 | 3 | -5
Cc1noc(C)c1NC(=O)N(C)C[C@@H]1OCCCC[C@H](C)Oc2ccc(NC(=O)NC3CCCCC3)cc2C(=O)N([C@@H](C)CO)C[C@H]1C | -3 | -2 | 0 | -9 | -7 | 44*
O=C(NCC[C@H]1CC[C@@H](NC(=O)C2CCC2)[C@@H](CO)O1)Nc1ccc(Cl)cc1 | 0 | -4 | 0 | -13 | / | -9
C[C@H](CO)N1C[C@H](C)[C@H](CN(C)Cc2ccc(-c3ccccc3)cc2)Oc2ncc(C#C[C@@H](C)O)cc2C1=O | -2 | -2 | 0 | 0 | -6 | -5
CCn1c(=O)n(CC)c2cc(N3CCCC3)c(NC(=O)c3ccc(C)cc3)cc21 | 3 | 0 | 0 | -10 | 2 | 36*
C[C@@H]1CN([C@@H](C)CO)C(=O)c2cccc(NC(=O)Nc3ccc4c(c3)OCO4)c2O[C@H]1CN(C)S(=O)(=O)c1ccccc1 | 9.0* | -60 | 0 | 8 | / | -2
O=C(O)C[C@@H]1C[C@@H]2c3cc(NC(=O)CC4CC4)ccc3O[C@@H]2[C@H](CO)O1 | -2 | -11 | 0 | -1 | 3 | 30*
Cc1ccccc1S(=O)(=O)NC(=O)C1(C)CCN1C(=O)CC(c1ccccc1)c1ccccc1 (configuration not stated) | 3 | 1 | 0 | -3 | -8 | 38*
COc1ccc2c3c([nH]c2c1)[C@@H](CO)N(C(=O)C1CCC1)CC31CN(C(=O)c2ccccn2)C1 | 1 | / | 0 | -5 | / | 0
COc1ccc(S(=O)(=O)N(C)C[C@@H]2OCCCC[C@H](C)Oc3ccc(NS(C)(=O)=O)cc3C(=O)N([C@@H](C)CO)C[C@H]2C)cc1 | -1 | -3 | 0 | 4 | / | 1
O=C(O)C=Cc1c[nH]c2nccnc12 | 2 | 14 | 0 | 5 | 5 | -10
CO[C@H]1CN(C)C(=O)c2cc(NC(=O)c3ccccc3)ccc2OC[C@@H](C)N(CC2CC2)C[C@@H]1C | -1 | -2 | 0 | -8 | -17 | /
N#C[C@@H]1[C@H](c2ccc(-c3ccccc3)cc2)[C@@H](CO)N1C(=O)Cc1ccccc1 | 3 | 0 | 0 | -17 | 9 | -5
CC1=Nc2ccccc2N=C(NC(=O)CN2CCN(c3ccccc3)CC2)C1c1ccccc1 (configuration not stated) | -1 | / | 0 | 86* | -14 | 0
O=C(c1ccncc1)N1CC2(C1)[C@H](c1ccccc1)[C@H](CO)N2C(=O)CC1CC1 | -1 | / | 0 | -1 | / | -1
CCC(=O)Nc1ccc2c(c1)OC[C@H](C)N(C(=O)CC)C[C@H](C)[C@H](OC)CN(C)C2=O | 3 | / | 0 | 0 | 0 | /
Cc1ccc2c(CC(=O)OC(C)C(=O)Nc3ncc(Cl)cc3Cl)coc2c1 (configuration not stated) | -1 | 0 | 0 | 8 | 2 | 79*
CC#C[C@@H](CC)c1ccc2ccn(C)c2c1 | 3 | -1 | 0 | / | 2 | 58*
O=C(C[C@H]1C=C[C@@H](NC(=O)CCN2CCCCC2)[C@@H](CO)O1)Nc1ccc(-c2ccccc2)cc1 | 1 | -1 | 0 | -11 | -20 | -3
